Screening data as filed in PubChem.
Rows were chosen to be rich in hits. Some 2.7% of all compounds tested hit in one or more screens of this group.
pPAFAH inh: pPAFAH enzyme inhibitors, primary screen, biochemical, fluorescence polarization, human; inhibition, % at 3.39 µM; 1.5% of 330,000 active; Platelet-activating factor acetylhydrolase (Homo sapiens), Q13093; recombinant pPAFAH, FP-rhodamine probe fluorescence polarization;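 active means inhibition above the mean inhibition across the screen plus 3 SD, cut at about 25% in these data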;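 further: inhibitors block binding of the rhodamine activity-based probe so polarization drops; 0% = enzyme with DMSO and 100% = wells lacking pPAFAH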
RBBP9 inh: human RBBP9 inhibitors, primary screen, biochemical, fluorescence polarization, FP-Rh probe, HTS | Serine hydrolase RBBP9 (Homo sapiens), O75884 | recombinant RBBP9 | inhibition, % at 7.94 µM | 0.2% of 220,000 active | AID 1515, 2009;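 active means inhibition above the campaign mean of all tested compounds plus 3 SD, cut at about 14% in these data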;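 further: plate controls were DMSO wells with RBBP9 for no effect and wells lacking RBBP9 protein for full effect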
Target sequence (O75884 whole entry, looked up): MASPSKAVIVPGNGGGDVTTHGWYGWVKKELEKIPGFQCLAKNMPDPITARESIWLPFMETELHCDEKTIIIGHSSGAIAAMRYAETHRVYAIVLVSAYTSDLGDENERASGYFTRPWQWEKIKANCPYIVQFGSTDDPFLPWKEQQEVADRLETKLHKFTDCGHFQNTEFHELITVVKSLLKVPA
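Test system – recombinant human RBBP9 · Input – RBBP9 2.5 µM in dispensing solution, pre-mixing · Medium – Tris buffer pH 8.0, NaCl, Pluronic · Schedule – preincubation 30 min plus labeling 45 min at 25 °C · Measured by – fluorescence polarization · Measure – % inhibition · Controls – DMSO and no-protein wells · Replicates – one well per compound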
PAFAH2 inh: PAFAH2 enzyme inhibitors, primary screen, biochemical, fluorescence polarization, human; recombinant PAFAH2, FP-rhodamine activity probe; inhibition, % at 3.39 µM; 0.99% of 340,000 active;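 active means inhibition above the mean over all tested compounds plus 3 SD, cut at about 30% in these data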;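 further: inhibitors block probe labeling of enzyme so polarization drops; 0% = enzyme with DMSO and 100% = wells lacking PAFAH2 protein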
PAFAH1B2 FP inh: PAFAH1B2 enzyme inhibitors, primary screen, biochemical, fluorescence polarization, human | AID 492953, 2010 | recombinant PAFAH1B2, FP-rhodamine activity probe | inhibition, % at 3.39 µM | 1.2% of 340,000 active;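 active means inhibition above the mean of all tested compounds plus 3 SD, cut at about 24% in these data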;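 further: 0% = enzyme with DMSO and 100% = wells lacking PAFAH1B2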
Target sequence (P68402 whole entry, looked up): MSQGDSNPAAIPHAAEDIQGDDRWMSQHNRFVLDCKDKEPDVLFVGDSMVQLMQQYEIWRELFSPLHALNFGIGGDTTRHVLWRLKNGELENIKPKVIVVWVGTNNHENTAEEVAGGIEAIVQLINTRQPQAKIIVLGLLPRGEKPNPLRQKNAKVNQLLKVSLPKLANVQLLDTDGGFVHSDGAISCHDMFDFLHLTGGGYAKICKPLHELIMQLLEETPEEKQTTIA
PAFAH1B3 FP inh: PAFAH1B3 enzyme inhibitors, primary screen, biochemical, fluorescence polarization, human | recombinant PAFAH1B3, FP-rhodamine probe | inhibition, % at 3.39 µM | 0.28% of 340,000 active | AID 492972, 2010;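 active means inhibition above the screen-wide average of all tested compounds plus 3 SD, cut at about 25% in these data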;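 further: 0% = enzyme with DMSO only and 100% = wells lacking PAFAH1B3 protein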
pPAFAH confirm: pPAFAH (PLA2G7) enzyme inhibitors, confirmation, biochemical, fluorescence polarization, human. 72% of 2,300 active. recombinant pPAFAH, FP-Rh probe fluorescence polarization. inhibition, % at 3.39 µM. shares compounds with pPAFAH inh;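 active means mean inhibition of the triplicate above the hit cutoff set for the earlier primary screen, cut at about 25% in these data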;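 further: 0% = enzyme with DMSO and 100% = wells lacking pPAFAH enzyme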
Starred values were filed as active, the others as inactive; · = not tested or not shown.

SMILES	pPAFAH inh	RBBP9 inh	PAFAH2 inh	PAFAH1B2 FP inh	PAFAH1B3 FP inh	pPAFAH confirm
COc1cccc2nc3cc(C)c(C)cc3nc12	42*	-3	25	23	25	13
CC1CC(C)(C)NC(=S)N1CC(=O)NCc1ccc2c(c1)OCO2 (stereo not given)	-1	-8	5	1	6	·
CCCCCNC(=O)c1ccc2c(=O)[nH]c3c(C(=O)NCC4CCCO4)sc(=S)n3c2c1 (stereo not given)	62*	2	45*	49*	38*	74*
COc1ccc(CCNC(=O)c2cc(-c3ccco3)nc3ccccc23)cc1	36*	·	·	·	·	15
NS(=O)(=O)c1ccc(N/N=C/c2ccccc2C(=O)O)c([N+](=O)[O-])c1	-1	2	8	1	-2	·
CN(C)C(=O)c1cc(C(=O)c2ccccc2C(F)(F)F)c[nH]1	4	-10	3	-4	1	·
CCOc1ncccc1C(=O)N(CCC(C)C)c1c(N)n(Cc2ccccc2)c(=O)[nH]c1=O	-3	·	-2	-1	4	·
Cc1cc(C)c(S(=O)(=O)N(C)CC(=O)N2CCCCC2)c(C)c1	52*	5	7	0	0	0
c1coc(-c2nc3ccccc3nc2-c2ccco2)c1	44*	12	40*	23	26*	11
Cc1cc(S(=O)(=O)NCc2ccccc2)ccc1OCC(=O)N1CCOCC1	8	-8	0	5	-1	·
COc1ccc(S(=O)(=O)N2CCN(Cc3ccco3)CC2)cc1	-1	·	-11	2	6	·
Cn1cc(/C=C2\SC(=O)NC2=S)c2ccccc21	18	-5	18	11	9	·
COC(=O)c1ccc(-n2c(C)cc(/C=N/Nc3nc(C)cc(=O)[nH]3)c2C)cc1	67*	-4	4	1	7	89*
CCn1c2ccccc2c2cc(NC(=O)COC(=O)c3ccc(NC(=O)CC#N)cc3)ccc21	35*	·	-12	5	-3	18
O=C(COC(=O)C1CCC1)Nc1cccc(Cl)c1	0	·	3	0	-2	·
Cc1ccc(CNC(=O)c2ccc3c(=O)[nH]c4c(C(=O)NCC5CCCO5)sc(=S)n4c3c2)cc1 (stereo not given)	38*	1	31*	30*	34*	75*
O=C(CN1C(=O)/C(=C\c2ccco2)SC1=S)Nc1ccc(O)cc1C(=O)O	42*	·	20	2	11	11
CC1CCN(S(=O)(=O)c2ccc(C(=O)NCc3cccnc3)cc2)CC1	3	-6	3	8	4	·
CCN(CC)S(=O)(=O)c1ccc(C(=O)NNC(=O)c2csc(N3CCOCC3)n2)cc1	48*	·	5	-1	13	5
O=C(O)CCN1C(=O)/C(=C\c2cccc(Oc3ccccc3)c2)SC1=S	36*	·	12	28*	9	17
O=C(NCc1ccccc1)c1nnc(CS(=O)(=O)c2ccccc2)o1	63*	·	7	5	-1	-2
O=C1OCCC1Sc1nc2ccccc2n1-c1ccccc1 (stereo not given)	21	2	9	3	3	·
O=C(CN1CCCc2ccccc21)Nc1cccc(S(=O)(=O)N2CCOCC2)c1	·	·	1	0	-2	·
NC(=O)c1cc(S(=O)(=O)Nc2cccc(Cl)c2)cs1	4	·	6	2	11	·
CC(=O)Nc1ccc(N2C(=O)CSC2c2ccc([N+](=O)[O-])cc2)cc1 (stereo not given)	5	·	4	11	-1	·
SMILES	pPAFAH inh	RBBP9 inh	PAFAH2 inh	PAFAH1B2 FP inh	PAFAH1B3 FP inh	pPAFAH confirm
COc1cc(-c2nnc(SCc3cc(=O)oc4cc(O)c(O)cc34)o2)cc(OC)c1OC	59*	-9	42*	4	28*	75*
CC(C)(C)c1ccc(C(=O)NC(=O)CSc2n[nH]c(N)n2)cc1	4	·	2	-1	9	·
O=C(CN(C(=O)C1CSC(=O)C1)c1ccc(F)cc1)NCc1ccc2c(c1)OCO2 (stereo not given)	5	·	4	-2	2	·
Oc1csc(Cc2nc(-c3ccccc3F)cs2)n1	12	4	-4	4	-2	·
Cc1cc2c(N)cccc2nn1	73*	4	38*	26*	33*	6
CN1C(=O)NC(c2ccccc2[N+](=O)[O-])C2=C1CC(C)(C)CC2=O (stereo not given)	-1	·	4	5	5	·
Cc1cccc(N2CCN(C(=O)c3ccc4nc(N5CCCCC5)sc4c3)CC2)c1C	40*	3	-2	0	-3	9
O=C(CSc1nnnn1-c1cccc(F)c1)NC1CCCCC1	1	·	5	-3	0	·
COc1cccc(/C=N/Nc2ccc([N+](=O)[O-])cn2)c1O	48*	·	5	2	-3	12
CCOc1ccccc1CNS(=O)(=O)c1cnc[nH]1	0	·	0	-1	9	·
CC(C)Cn1c(=O)c(C(=O)NCc2ccccn2)c(O)c2ccccc21	56*	-15	-4	-3	9	3
CSc1ncccc1C(=O)OCC(=O)NC1CCC(C)CC1 (stereo not given)	52*	·	36*	1	7	0
CCCCC(=O)N(Cc1ccc2c(c1)OCO2)Cc1nc2ccccc2c(=O)[nH]1	1	4	7	7	-4	·
CCOC(=O)N1CCN(C(=O)c2cccc(S(=O)(=O)Nc3ccccc3Cl)c2)CC1	1	·	4	-1	6	·
N#Cc1cccc2c1-c1ccccc1/C2=N/NC(N)=S	16	·	15	5	4	·
CCOCCCn1c(=S)[nH]c2cc(C(=O)NCCc3ccccc3)ccc2c1=O	4	·	1	-3	8	·
N=C1/C(=C/c2ccc(-c3cccc(C(=O)O)c3)o2)C(=O)N=C2SC=C(c3ccccc3)N12	50*	-5	32*	26*	27*	62*
Cc1ccc([N+](=O)[O-])cc1-c1[nH]c(-c2ccc(O)c(O)c2)nc1-c1ccccc1	65*	-15	-2	3	19	83*
CC1CCCC(C)N1/N=C/c1ccc(O)c(O)c1 (stereo not given)	45*	·	5	4	13	11
